Assay results published in ChEMBL document CHEMBL4330056, “Synthesis and Cytotoxic and Antiviral Profiling of Pyrrolo- and Furo-Fused 7-Deazapurine Ribonucleosides” (J Med Chem, 2018).
Activity calls are given as the source filed them. No cut-off for these calls is given here.

Tests used:
BJ = test: Antiproliferative activity against human BJ cells after 3 days by MTS assay; conditions: 72 h
MRC5 = test: Antiproliferative activity against human MRC5 cells after 3 days by MTS assay; conditions: MRC5, 72 h
A549 = test: Antiproliferative activity against human A549 cells after 3 days by MTS assay; assay type: functional, cell-based; conditions: A549, 72 h
[1] = Antiproliferative activity against human CEM-DNR-bulk cells after 3 days by MTS assay; conditions: 72 h
HCT-116 [2] = test: Antiproliferative activity against human HCT116 cells after 3 days by MTS assay; assay type: functional, cell-based; conditions: HCT-116, 72 h
HCT-116 [3] = test: Antiproliferative activity against p53 gene knocked out human HCT116 cells after 3 days by MTS assay; assay type: functional, cell-based; conditions: HCT-116, 72 h
[4] = Antiproliferative activity against human K562-TAX cells after 3 days by MTS assay; assay type: functional, cell-based; conditions: 72 h
U2OS = test: Antiproliferative activity against human U2OS cells after 3 days by MTS assay; assay type: functional, cell-based; conditions: 72 h
HeLa S3 = test: Antiproliferative activity against human HeLaS3 cells after 72 hrs by XTT assay; assay type: functional, cell-based; conditions: HeLa S3, 72 h
CCRF-CEM [5] = test: Induction of cell cycle arrest in human CCRF-CEM cells assessed as accumulation at subG1 phase at IC50 concentration after 24 hrs by propidium iodide-staining based flow cytometry (reference value: 3.45%); assay type: functional
CCRF-CEM [6] = test: Induction of cell cycle arrest in human CCRF-CEM cells assessed as accumulation at subG1 phase at 5 times IC50 concentration after 24 hrs by propidium iodide-staining based flow cytometry (reference value: 3.45%); assay type: functional
CCRF-CEM [7] = test: Induction of cell cycle arrest in human CCRF-CEM cells assessed as accumulation at G0/G1 phase at IC50 concentration after 24 hrs by propidium iodide-staining based flow cytometry (reference value: 39.70%); assay type: functional
CCRF-CEM [8] = test: Induction of cell cycle arrest in human CCRF-CEM cells assessed as accumulation at G0/G1 phase at 5 times IC50 concentration after 24 hrs by propidium iodide-staining based flow cytometry (reference value: 39.70%); assay type: functional
CCRF-CEM [9] = test: Induction of cell cycle arrest in human CCRF-CEM cells assessed as accumulation at S phase at IC50 concentration after 24 hrs by propidium iodide-staining based flow cytometry (reference value: 41.08%); assay type: functional
CCRF-CEM [10] = test: Induction of cell cycle arrest in human CCRF-CEM cells assessed as accumulation at S phase at 5 times IC50 concentration after 24 hrs by propidium iodide-staining based flow cytometry (reference value: 41.08%); assay type: functional
CCRF-CEM [11] = test: Induction of cell cycle arrest in human CCRF-CEM cells assessed as accumulation at G2/M phase at IC50 concentration after 24 hrs by propidium iodide-staining based flow cytometry (reference value: 19.22%); assay type: functional
CCRF-CEM [12] = test: Induction of cell cycle arrest in human CCRF-CEM cells assessed as accumulation at G2/M phase at 5 times IC50 concentration after 24 hrs by propidium iodide-staining based flow cytometry (reference value: 19.22%); assay type: functional
CCRF-CEM [13] = test: Inhibition of mitosis in human CCRF-CEM cells assessed Ser10 H3 phosphorylation positive cells at IC50 concentration after 24 hrs by flow cytometry relative to total cell population (reference value: 1.36%); assay type: functional; parameters: scale not given: the % may be the effect or the level left
CCRF-CEM [14] = test: Inhibition of mitosis in human CCRF-CEM cells assessed Ser10 H3 phosphorylation positive cells at 5 times IC50 concentration after 24 hrs by flow cytometry relative to total cell population (reference value: 1.36%); assay type: functional; parameters: scale not given: the % may be the effect or the level left
CCRF-CEM [15] = test: Inhibition of DNA synthesis in human CCRF-CEM cells assessed as DNA synthesis level at IC50 concentration after 24 hrs by BrdU incorporation assay (reference value: 43.39%); assay type: functional; parameters: scale not given: the % may be the effect or the level left
CCRF-CEM [16] = test: Inhibition of DNA synthesis in human CCRF-CEM cells assessed as DNA synthesis level at 5 times IC50 concentration after 24 hrs by BrdU incorporation assay (reference value: 43.39%); assay type: functional; parameters: scale not given: the % may be the effect or the level left
CCRF-CEM [17] = test: Inhibition of RNA synthesis in human CCRF-CEM cells assessed as RNA synthesis level at IC50 concentration after 24 hrs by BrU incorporation assay (reference value: 49.89%); assay type: functional; parameters: scale not given: the % may be the effect or the level left
CCRF-CEM [18] = test: Inhibition of RNA synthesis in human CCRF-CEM cells assessed as RNA synthesis level at 5 times IC50 concentration after 24 hrs by BrU incorporation assay (reference value: 49.89%); assay type: functional; parameters: scale not given: the % may be the effect or the level left
Hepatitis C virus [19] = test: Antiviral activity against Hepatitis C virus genotype 1b infected in human Huh-luc replicon cells after 3 days by luciferase assay; assay type: functional, organism-based, Hepacivirus hominis; conditions: subtype 1b, 72 h
[20] = Cytotoxicity against human Hep2 cells assessed as reduction in cell viability after 3 days by CellTiter-Glo assay; assay type: cell-based; conditions: HEp-2 cells
Hepatitis C virus [21] = test: Antiviral activity against Hepatitis C virus genotype 2a infected in human Huh-luc replicon cells after 3 days by luciferase assay; assay type: functional, organism-based, Hepacivirus hominis; conditions: subtype 2a, 72 h
CCRF-CEM [22] = test: Antiproliferative activity against human CCRF-CEM cells after 3 days by MTS assay; assay type: functional, cell-based; conditions: 72 h
K562 = test: Antiproliferative activity against human K562 cells after 3 days by MTS assay; assay type: functional, cell-based; conditions: K562, 72 h
HL-60 = test: Antiproliferative activity against human HL60 cells after 72 hrs by XTT assay; assay type: functional, cell-based; conditions: HL-60, 72 h
HepG2 = test: Antiproliferative activity against human HepG2 cells after 72 hrs by XTT assay; assay type: functional, cell-based; conditions: HepG2, 72 h
Adenosine kinase [23] = target: T1, Adenosine kinase (Homo sapiens, UniProt P55263); test: Substrate activity at recombinant human ADK assessed as compound phosphorylation at 50 uM after 20 mins in presence of [3H]-adenosine by UPLC; assay type: ADME
T1 sequence (P55263 whole entry): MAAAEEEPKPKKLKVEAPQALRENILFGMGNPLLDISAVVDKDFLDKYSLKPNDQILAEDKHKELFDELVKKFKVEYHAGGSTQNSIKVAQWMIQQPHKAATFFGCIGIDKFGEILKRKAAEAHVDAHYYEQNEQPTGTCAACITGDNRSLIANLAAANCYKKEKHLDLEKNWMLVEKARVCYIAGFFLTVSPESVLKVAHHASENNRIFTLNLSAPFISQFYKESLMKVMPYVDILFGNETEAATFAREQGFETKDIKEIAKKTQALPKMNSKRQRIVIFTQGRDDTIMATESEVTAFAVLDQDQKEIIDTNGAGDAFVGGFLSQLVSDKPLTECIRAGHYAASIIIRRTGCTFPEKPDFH

Adenosine kinase [24] = target: T1, Adenosine kinase; test: Inhibition of recombinant human ADK using [3H]-adenosine as substrate after 20 mins by TLC scanner-based analysis relative to control
Method in brief: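 ADK inhibition: 50 μM adenosine substrate with 10 μM test compound and 97 ng enzyme, 20 min at 37 °C.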

Influenza A virus = test: Antiviral activity against Influenza A virus (A/Mexico/4108/2009(H1N1)) infected in MDCK cells assessed as inhibited virus-induced cytopathic effect incubated for 2 days by XTT assay; assay type: functional, organism-based
Human orthopneumovirus = test: Antiviral activity against Human respiratory syncytial virus A2 infected in Hep2 cells assessed as reduction in virus-induced cytopathic effect incubated for 4 days by CellTiter-Glo viability reagent based assay; assay type: functional, organism-based
Coxsackievirus B3 = test: Antiviral activity against Human coxsackie B3 Nancy infected in human HeLa cells assessed as inhibited virus-induced cytopathic effect incubated for 2 days by XTT assay; assay type: functional, organism-based
Human alphaherpesvirus 1 = test: Antiviral activity against human herpesvirus 1 HF infected in African green monkey Vero cells assessed as inhibited virus-induced cytopathic effect incubated for 3 days by XTT assay; assay type: functional, organism-based
dengue virus type 2 = test: Antiviral activity against Dengue virus 2 Thailand/16681/84 infected in African green monkey Vero cells assessed as inhibition of virus replication incubated for 3 days by fluorescence microscopy; assay type: functional, organism-based

Compound | IC50 (BJ) [µM] | IC50 (MRC5) [µM] | IC50 (A549) [µM] | IC50 [1] [µM] | IC50 (HCT-116 [2]) [µM] | IC50 (HCT-116 [3]) [µM] | IC50 [4] [µM] | IC50 (U2OS) [µM] | IC50 (HeLa S3) [µM] | EC50 (Hepatitis C virus [19]) [µM] | CC50 at 72 h [20] [µM] | EC50 (Hepatitis C virus [21]) [µM] | IC50 (CCRF-CEM [22]) [µM] | IC50 (K562) [µM] | IC50 (HL-60) [µM] | IC50 (HepG2) [µM] | Activity (Adenosine kinase [23]) [%] | IC50 (Adenosine kinase [24]) [µM] | Activity (Influenza A virus) | Activity (Human orthopneumovirus) | other results
Nc1ncnc2c1c(-c1cccs1)cn2[C@@H]1O[C@H](CO)[C@@H](O)[C@H]1O | > 50 | > 50 | 13.1 | 0.06 | 0.02 | 0.02 | 0.04 | 0.51 | 0.02 |  |  |  |  |  |  |  |  |  |  |  | Activity (CCRF-CEM [5]): 29.83%; Activity (CCRF-CEM [6]): 58.53%; Activity (CCRF-CEM [7]): 20.49%; Activity (CCRF-CEM [8]): 32.31%; Activity (CCRF-CEM [9]): 62.28%; Activity (CCRF-CEM [10]): 38.71%; Activity (CCRF-CEM [11]): 17.23%; Activity (CCRF-CEM [12]): 28.98%; Activity (CCRF-CEM [13]): 2.09%; Activity (CCRF-CEM [14]): 0.94%; Activity (CCRF-CEM [15]): 3.59%; Activity (CCRF-CEM [16]): 10.76%; Activity (CCRF-CEM [17]): 0.91%; Activity (CCRF-CEM [18]): 57.09%
Cn1ccc2c3c(-c4cc5ccccc5o4)ncnc3n([C@@H]3O[C@H](CO)[C@@H](O)[C@H]3O)c21 | 44.7 | 45.2 | 35.4 | 30.6 | 36.5 | 36.4 | 23 | 28.9 | > 50 | 7.83 | 27.5 to 29.1 | 15.5 | 9.48 | 22.1 | > 50 | > 50 | 0 | 0.47 | inactive | inactive | Activity (Coxsackievirus B3): inactive; Activity (Human alphaherpesvirus 1): inactive; Activity (dengue virus type 2): inactive
Cn1ccc2c1c1c(-c3cc4ccccc4o3)ncnc1n2[C@@H]1O[C@H](CO)[C@@H](O)[C@H]1O | > 50 | > 50 | > 50 | 29.8 | 46.2 | 47.5 | 29.3 | 43.9 | > 50 | 1.6 | 26.9 to 44.4 | 32.5 | 16.5 | > 50 | > 50 | > 50 | 0 | 0.3 | inactive | inactive | Activity (Coxsackievirus B3): inactive; Activity (Human alphaherpesvirus 1): inactive; Activity (dengue virus type 2): inactive
COc1ncnc2c1c1ccn(C)c1n2[C@@H]1O[C@H](CO)[C@@H](O)[C@H]1O | > 50 | > 50 | > 50 | > 50 | > 50 | > 50 | > 50 | > 50 | > 50 | > 44.4 | > 44.4 | > 44.4 | > 50 | > 50 | > 50 | > 50 | 0 | > 10 | inactive | inactive | Activity (Coxsackievirus B3): inactive; Activity (Human alphaherpesvirus 1): inactive; Activity (dengue virus type 2): inactive
Cn1ccc2c3c(Cl)ncnc3n([C@@H]3O[C@H](CO)[C@@H](O)[C@H]3O)c21 | > 50 | > 50 | > 50 | > 50 | > 50 | > 50 | > 50 | > 50 | > 50 | 36.4 | > 44.4 | > 44.4 | > 50 | > 50 | > 50 | > 50 | 0 | > 10 | inactive | inactive | Activity (Coxsackievirus B3): inactive; Activity (Human alphaherpesvirus 1): inactive; Activity (dengue virus type 2): inactive
